SMILES strings stand for the structures. The source made the active and inactive calls. No cut-off for these calls is given here.

One experiment relates to Escherichia coli. As to the kind of experiment: Induction of plasmid pBR322 DNA cleavage at 1 mM after 24 hrs by gel electrophoresis. Put shortly:
(§1)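 Supercoiled pBR322 (90% form I) diluted to 50 µg/mL (75 µM/bp) in pH 7.5 Tris 40 mM/EDTA 4 mM. Incubated 24 h at 37 °C, then run on agarose gel with ethidium bromide and viewed at 302 nm. Form I versus II+III quantified by densitometry after subtracting form II present in the control.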
Take `CON1C(=O)[C@@H]2CC#C/C=C\C#CC(C)[C@H]21` (stereo partly drawn): the outcome was inactive.

The next experiment relates to Escherichia coli. As to the kind of experiment: Induction of plasmid pBR322 DNA cleavage assessed as concentration required to cleave 50% of DNA after 24 hrs by gel electrophoresis. A digest of the protocol:
as §1
As to `CC(=O)O[C@@H]1C#C/C=C\C#CC[C@H]2C(=O)N(C(=O)Nc3cccc4ccccc34)[C@H]12`, the CS50 amounted to 25 µM.
Same read-out and setting: the same measure for `CC(=O)O[C@@H]1C#C/C=C\C#CC[C@H]2C(=O)N(C(=O)NCc3ccc4ccccc4c3)[C@H]12`: 70 µM; for `CC(=O)O[C@@H]1C#C/C=C\C#CC[C@H]2C(=O)N(C(=O)NCc3cccc4ccccc34)[C@H]12`: 25 µM.
Still for that read-out and setting: the same measure for `CC(C)(C)OC(=O)N1C(=O)[C@@H]2CC#C/C=C\C#C[C@@H](OC(=O)CCc3cccc4ccccc34)[C@H]21`: 80 µM; for `CC[C@@]1(O)C(=O)OCc2c1cc1n(c2=O)Cc2c-1nc1ccccc1c2/C=N/OCCNC(=O)CCNC(=O)N1C(=O)[C@@H]2CC#C/C=C\C#C[C@@H](OC(C)=O)[C@H]21`: 10 µM.
The same measure, in the same setting: the same measure for `CC(=O)O[C@@H]1C#C/C=C\C#CC[C@H]2C(=O)N(C(=O)NCCc3ccc4ccccc4c3)[C@H]12`: 150 µM.
As for `CC(C)(C)OC(=O)N1C(=O)[C@@H]2CC#C/C=C\C#C[C@@H](OC(=O)Cc3cccc4ccccc34)[C@H]21`, the CS50 is 80 µM.
Same read-out and setting: the same measure for `CC(=O)O[C@H]1C#C/C=C\C#CC[C@H]2C(=O)N(C(=O)NCc3cccc4ccccc34)[C@H]12`: 25 µM; for `CC(=O)Nc1cc(C(=O)Nc2cc(C(=O)N(C)CCCCCNC(=O)N3C(=O)[C@@H]4CC#C/C=C\C#C[C@@H](OC(C)=O)[C@H]43)n(C)c2)n(C)c1`: 35 µM.
Turning to `CC(C)(C)OC(=O)N1C(=O)[C@@H]2CC#C/C=C\C#C[C@@H](OC(=O)CCc3ccc4ccccc4c3)[C@H]21`, the CS50 was 150 µM.
For `CC(=O)O[C@H]1C#C/C=C\C#CC[C@H]2C(=O)N(C(=O)OC(C)(C)C)[C@H]12`, the CS50 is 30 µM.
Turning to `CCCCNC(=O)c1cc(NC(=O)c2cc(NC(=O)CCNC(=O)N3C(=O)[C@@H]4CC#C/C=C\C#C[C@@H](OC(C)=O)[C@H]43)n(C)c2)n(C)c1`, the CS50 was found to be 15 µM.
On the same count and under the same terms, the same measure for `CC(=O)O[C@@H]1C#C/C=C\C#CC[C@H]2C(=O)N(C(=O)NCCc3cccc4ccccc34)[C@H]12`: 40 µM.
For the molecule `CC(=O)O[C@@H]1C#C/C=C\C#CC[C@H]2C(=O)N(C(=O)NCc3ccccc3)[C@H]12`, the CS50 was determined as 70 µM.
With `CC(=O)O[C@@H]1C#C/C=C\C#CC[C@H]2C(=O)N(C(=O)Nc3ccc4ccccc4c3)[C@H]12`, the CS50 was determined as 200 µM.
On the same count and under the same terms, the same measure for `CC(=O)O[C@@H]1C#C/C=C\C#CC[C@H]2C(=O)N(C(=O)NCCC(=O)NCc3ccccc3)[C@H]12`: 25 µM; for `CC(=O)O[C@@H]1C#C/C=C\C#CC[C@H]2C(=O)N(C(=O)NCCCCCN(C)C(=O)Cc3cccc4ccccc34)[C@H]12`: 25 µM.

Values taken from ChEMBL document CHEMBL1142420, “Synthesis and DNA-cleaving activity of lactenediynes conjugated with DNA-complexing moieties” (2008).
